For 10 compounds, Ki and IC50 results are on record in ChEMBL document CHEMBL1152574, “Novel 2H-isoquinolin-3-ones as antiplasmodial falcipain-2 inhibitors” (Bioorg Med Chem, 2009).

Each structure is given as a SMILES string.

The target of one experiment is Rhodesain (Trypanosoma brucei rhodesiense, UniProt Q95PM0). The experiment can be described thus: Inhibition of Trypanosoma brucei rhodesiense rhodesain. The gist of the method: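 Continuous fluorometric progress-curve assay in 100 mM sodium acetate, pH 5.5, with 10 mM DTT. Substrate is Cbz-Phe-Arg-AMC (40 or 10, depending on enzyme). Inhibitors come from DMSO stocks, at increasing concentrations up to 100. AMC read at ex 365/em 460 nm, each assay run twice. Kiapp is taken from a Dixon plot and corrected to zero substrate with Km to give Ki.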

A further experiment deals with Procathepsin L (Homo sapiens, UniProt P07711). The experiment can be described thus: Inhibition of human cathepsin L.
In another experiment the target is Cathepsin B (Homo sapiens, UniProt P07858). Put plainly: Inhibition of human cathepsin B.
The nature of experiment [1]: Inhibition of Plasmodium falciparum falcipain-2. Summed up:
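Recombinant FP-2 in 100 mM sodium acetate pH 5.5, 10 mM DTT, substrate Cbz-Phe-Arg-AMC; reversibility screen at 100 µM with E-64 control, then continuous progress-curve assays with 0–100 µM inhibitor; fluorescence ex 365/em 460 nm; run twice; Ki from Dixon plot, corrected to zero substrate using Km 21.5 µM.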

The test system of a further experiment is Plasmodium falciparum. Put plainly: Antiplasmodial activity against Plasmodium falciparum FcBR. The class given is functional, organism-based. The settings on record: FCBR/Columbia. Summed up: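 Synchronized ring-stage parasites (strain FCBR) grown in human RBC (A Rh+), RPMI 1640 with 25 mM HEPES, 20 mM bicarbonate, 0.5% AlbuMAX I, 2.5% hematocrit, 37 °C under 94% N₂/1% O₂/5% CO₂; plated at 1% parasitemia with compounds (DMSO stock diluted 10-fold in 50% ethanol), 100–0.0488 µM, in quadruplicate; 50% ethanol as negative control; dose-dependent effect on development quantified.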

The Ki is a dissociation constant, usually derived from enzyme kinetics or from competition with a known ligand. The term IC50 denotes the concentration that inhibits the measured activity by half. Low readings indicate inhibition by little substance, high ones a need for much substance.

Chain of Rhodesain (Q95PM0 whole entry): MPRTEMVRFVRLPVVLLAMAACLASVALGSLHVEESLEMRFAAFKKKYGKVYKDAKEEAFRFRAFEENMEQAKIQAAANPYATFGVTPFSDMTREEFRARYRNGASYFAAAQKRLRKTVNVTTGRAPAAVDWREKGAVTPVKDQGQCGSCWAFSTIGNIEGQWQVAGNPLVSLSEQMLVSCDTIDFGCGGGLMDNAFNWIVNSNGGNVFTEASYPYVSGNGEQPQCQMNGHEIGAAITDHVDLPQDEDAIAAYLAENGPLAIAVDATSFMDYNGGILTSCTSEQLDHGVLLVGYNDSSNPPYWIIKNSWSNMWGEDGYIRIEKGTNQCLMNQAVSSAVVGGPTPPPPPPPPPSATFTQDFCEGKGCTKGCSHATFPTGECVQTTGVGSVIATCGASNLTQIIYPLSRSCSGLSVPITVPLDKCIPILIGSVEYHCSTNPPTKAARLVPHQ
Chain of Procathepsin L (P07711 whole entry): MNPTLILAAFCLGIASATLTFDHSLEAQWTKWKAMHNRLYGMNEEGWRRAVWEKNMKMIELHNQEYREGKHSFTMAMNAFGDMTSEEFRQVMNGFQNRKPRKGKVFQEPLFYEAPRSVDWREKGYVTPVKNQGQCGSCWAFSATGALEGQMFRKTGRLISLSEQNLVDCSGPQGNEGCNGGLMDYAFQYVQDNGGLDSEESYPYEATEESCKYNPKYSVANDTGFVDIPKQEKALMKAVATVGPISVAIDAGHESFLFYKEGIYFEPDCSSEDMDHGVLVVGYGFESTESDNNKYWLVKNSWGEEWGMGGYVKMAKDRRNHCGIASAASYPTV

In the case of `CC(=O)Oc1cc2cc3c(cc2c(-c2ccc(N)cc2)n1)OCO3`, the inhibition constant Ki at Rhodesain (read-out: Ki) amounted to 38.3 µM; on Procathepsin L it was 13.6 µM; at Cathepsin B (read-out: Ki), 6.7 µM; in experiment [1], 19.7 µM. In addition, half-maximal inhibition with Plasmodium falciparum (IC50) was put at 58.8 µM.
The like results for `COc1ccc(-c2c3cc4c(cc3cc(=O)n2NC(=O)OC(C)(C)C)OCO4)cc1` were, in that order, 19.4 µM, 4.1 µM, 7.5 µM, 24.4 µM and 7.7 µM.
On the same counts, the results for `CCOC(=O)Nn1c(-c2ccc(OC)cc2)c2cc3c(cc2cc1=O)OCO3` are 9.4 µM, 7.7 µM, 16.7 µM, 62.7 µM and 8.4 µM.
The like results for `COc1ccc(-c2c3cc4c(cc3cc(=O)n2NC(=O)Nc2ccc(C(C)=O)cc2)OCO4)cc1` were, in that order, 14 µM, 2.1 µM, 3.7 µM, 5.9 µM and 11.8 µM.
With `COc1ccc(-c2c3cc(OC)c(OC)cc3cc(=O)n2NC(=O)OC(C)(C)C)cc1`, the Ki entry on Rhodesain was “Not Active”; at Procathepsin L, 39.7 µM; on Cathepsin B, “Not Active”; in experiment [1] it was 40.3 µM. This compound returned an IC50 in the experiment with Plasmodium falciparum of 9.3 µM.
As for `COc1ccc(-c2c3cc4c(cc3cc(=O)n2NC(=O)Nc2ccc(SC)cc2)OCO4)cc1`, the Ki was 18.7 µM at Rhodesain (read-out: Ki), 0.85 µM on Procathepsin L, 4 µM on Cathepsin B (read-out: Ki) and 6.5 µM in experiment [1]. Besides, the IC50 in the experiment on Plasmodium falciparum is over 100 µM.
`COc1ccc(-c2c3cc4c(cc3cc(=O)n2N)OCO4)cc1`: the Ki was found to be 6.3 µM on Rhodesain (read-out: Ki), 7 µM on Procathepsin L, 16.3 µM at Cathepsin B (read-out: Ki) and 15 µM in experiment [1]. This compound displayed an IC50 in the experiment on Plasmodium falciparum of 25.5 µM.
On the same counts, the results for `COc1ccc(-c2c3cc(OCc4ccccc4)c(OCc4ccccc4)cc3cc(=O)n2N)cc1` are 4 µM, 4.2 µM, 3.3 µM, 2.3 µM and 16.9 µM.
On to `Cc1cc2cc3c(cc2c(-c2ccc(N)cc2)n1)OCO3`, for which the Ki at Rhodesain (read-out: Ki) was determined as 19.4 µM; on Procathepsin L, 8.7 µM; on Cathepsin B (read-out: Ki), 6.9 µM; in experiment [1], 7.3 µM. Also, the IC50 in the experiment with Plasmodium falciparum amounted to 38.8 µM.
`CC(C)C[C@H](NC(=O)[C@H]1O[C@@H]1C(=O)O)C(=O)NCCCCN=C(N)N` [E-64]: the Ki is 16 µM at Cathepsin B (read-out: Ki) and 0.29 µM in experiment [1].
